# Bioassay records from PubChem.
# b-catenin transl – alters nuclear translocation of beta-catenin in HeLa cells. immunofluorescence imaging. nuclear translocation activity, % at 5 µM. actives 0.3% (n = 190,000);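 active means nuclear translocation activity above 50% at 5 µM, with a well cell count of 50 or more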;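 further: per-cell ratio of nuclear to cytoplasmic median beta-catenin stain intensity; plate controls were DMSO negative control for no effect and GSK-3 inhibitor IX positive control for full effect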
#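 assay system = human HeLa cells, endogenous beta-catenin | times = compound treatment 24 h, 37°C, 5% CO2 | detection = Anti-beta-catenin immunofluorescence on PFA-fixed, Triton-permeabilized cells, DAPI nuclei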
# Tb hexokinase – T. brucei hexokinase 1 inhibition; recombinant TbHK1, G6PDH-coupled NADH A340; inhibition, % at 10 µM; actives 0.11% (n = 220,000);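 active means inhibition of 50% or more in the single-dose primary screen; inactive means inhibition below 50%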
# Autophagy HCS – modulators of autophagy | calls only at 10 µM (by protocol) | MEF GFP-LC3 puncta imaging; test concentration mostly 10 µM | actives 0.98% (n = 190,000);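 active means percentage of spot-positive cells more than 3 SD above its plate mean, without a fluorescence outlier flag or 80% toxicity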;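 further: spot-positive cell cutoff set from DMSO-treated cells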
# MT stabilize HCS – microtubule stabilizers in HeLa cells | % tubulin-high responders, % at 10 µM | actives 0.83% (n = 200,000) | AID 2205 | HeLa tubulin immunostaining HCS, 24 h; share of cells brighter than vehicle mean+2SD;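 active means plate Z-score above 3 for both tubulin-high and condensed-nucleus cell shares, with cell loss under 80%, at 10 µM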;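 further: anti alpha tubulin signal scored within the nucleus-defined area of each cell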
# Ins promoter up – MIN6 insulin promoter up-regulation. AID 1625. MIN6 insulin promoter-GFP reporter, high-content imaging; hits give high values. actives 0.3% (n = 190,000). z-score at 5 µM;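 active means z-score above 3 at 5 µM with at least 500 cells counted in the well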
# * = called active by the depositor; i = inactive; ? = inconclusive; . = not tested or not shown; + = active, no number. Shown are actives, neighbours in structure and some others; about 1.9% of the full set was active somewhere.
SMILES,b-catenin transl,Tb hexokinase,Autophagy HCS,MT stabilize HCS,Ins promoter up
Cc1ccc(C2CC(C(F)F)n3ncc(C(=O)Nc4cnn(Cc5ccccc5C)c4)c3N2)cc1 (configuration not stated),5,-11,i,28*,-0.33
COc1cccc(NC(=O)N2CCN(c3cccc(C)c3C)CC2)c1,.,7,+,6,0.71
O=C(O)COc1ccc(/C=C/c2nc3ccc([N+](=O)[O-])cc3s2)cc1,1,-22,.,.,0.24
CCNc1nc(ON=C(C)C)nc(N(C)C)n1,0,0,i,3,0.38
COc1cc(C(=O)N2CCN(c3ccc(C)cc3C)CC2)cc(OC)c1OC,27,4,i,27*,.
Cc1cc(Br)cc2cn[nH]c12,-2,-2,i,5,-0.42
O=c1[nH]c(SCCOc2cccc3ccccc23)nc2ccccc12,-2,5,+,3,-0.13
COC(=O)Nc1nc(C)c(C(=O)c2ccccc2)s1,56*,-13,i,8,-0.31
CCCCCCN1C=CC(=C/C=C(\C#N)C(=O)OCC)C=C1,-1,0,+,2,.
O=C(Nc1ccc(NC(=O)C2CCCCC2)nc1)c1cccs1,0,10,i,2,-0.15
Cc1ccc(C(=O)c2cc([N+](=O)[O-])ccc2N2CCCCC2)cc1,72*,14,i,9,-1.5
COc1ccc(C2NC(=S)NC(C)=C2C(=O)Nc2ccccn2)cc1 (configuration not stated),2,-10,i,9.2*,0.09
CC(=O)Nc1cccc(C(=O)Nc2ccccc2N2CCOCC2)c1,-4,-3,i,32*,-0.07
COc1cc2[nH]c(=O)n(Cc3ccc(C(=O)NC4CCCC4)cc3)c(=O)c2cc1OC,0,-10,i,2,.
O=C(O)COc1c(Cl)cc(/C=C2/NC(=O)NC2=O)cc1Br,-1,-25,i,2,-0.1
c1ccc(-n2ncc3c(N4CCN(c5ccccn5)CC4)nc(N4CCCCCC4)nc32)cc1,7,2,i,6,4.1*
Cc1c(C(=O)OCC(C)C)[nH]c2c1C(=O)CC(c1cccs1)C2 (configuration not stated),295*,-3,i,13*,-0.45
CCN(CCNC(=O)C1CCN(Cc2nc(-c3ccc(Cl)cc3)oc2C)CC1)c1ccccc1,-3,-2,+,5,-0.78
CCOC(=O)c1c(-c2ccccc2)csc1NC(=O)/C(C#N)=C/c1ccc(OC)c(OC)c1,1,-4,+,4,-0.21
COc1ccc(C(=O)Oc2cccc(/C=N/NC(N)=S)c2)cc1,.,26,i,3,0.08
O=[N+]([O-])c1cccc(/C=C/c2nc(C=Nc3ccc4ccccc4c3)c(O)o2)c1,.,-7,+,6,.
Cc1cccc2cc3c(N)c(C(=O)Nc4ccc(N5CCOCC5)cc4)sc3nc12,2,-22,i,3,-0.2
O=C(NCCOc1ccccc1F)c1cc(F)c(F)cc1Cl,0,-5,i,2,0.48
CC1C/C(=C/c2ccccn2)C(=O)/C(=C/c2ccccn2)C1 (configuration not stated),23,-19,i,39*,-2.6
CCn1cc(C(C)(C)C)c(C#N)c1NC(C)=O,-2,39,+,5,-0.54
SMILES,b-catenin transl,Tb hexokinase,Autophagy HCS,MT stabilize HCS,Ins promoter up
Cc1ccc(OCc2nc(-c3ccccc3)no2)cc1,0,-7,.,.,0.18
COc1ccc(Nc2ncnc3c2cnn3Cc2ccccc2)cc1,-2,-1,i,3,-0.68
COCCn1nnnc1C(C(C)C)N1CCCC(C)C1 (configuration not stated),-3,3,i,3,-0.06
CCCCNC(=O)Cc1cc(=O)[nH]c(=O)[nH]1,-1,4,i,3,-0.57
Cc1ccc(-c2cc(-c3n[nH]c(=S)n3C)c3ccccc3n2)cc1,-4,-12,i,5,0.56
Cc1c(C(=O)C(=O)N2CCCc3ccccc32)c2ccccc2n1C,1,-27,i,30*,0.52
O=C(OCCN1C(=O)c2ccccc2C1=O)c1ccccc1,0,0,i,4,-0.57
CCCCCCc1cc2cc(-c3nnc(-c4cc(OC)c(OC)c(OC)c4)o3)c(=O)oc2cc1O,-1,-25,?,3,10*
CCCN1CCN(c2ncnc3c2nnn3Cc2ccccc2)CC1,72*,10,i,58*,-0.14
